Experimental data published in publication PMC9673116 (Poultry Science, 2022).
Like-named read-outs stand apart in the source and are kept apart here.

How the values were obtained:
chicken BCRP = conditions: ref Zhang et al., 2018; cited from earlier work
[1] = ref Anadon et al., 2008; cited from earlier work
BCRP = assay: Mitoxantrone accumulation assay; format: cell-based, chicken
Outline: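 Hepatocytes isolated from livers of 14-day-old Arbor Acres broiler embryos, grown in M199 with transferrin, penicillin and streptomycin (37°C, 5% CO2). Exposed 24 h to CXR agonist alone or with BCRP inhibitor; untreated cells served as negative control. All wells then loaded with mitoxantrone 1 h, trypsinized, washed 3× PBS. Intracellular fluorescence read by flow cytometry at 633 nm excitation. At least 3 independent experiments, mean ± SD.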

CYP2H1 mRNA [2] = assay: RT-PCR analysis of CYP2H1 mRNA in chicken primary hepatocytes; format: cell-based; conditions: 500 µM metyrapone 24 h
Outline: (§1)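 Primary broiler-embryo hepatocytes grown to 70% confluency in 6-well plates. Transfected 24 h with CXR-targeting or scrambled control siRNA, then exposed to CXR agonist 24 h. Total RNA extracted with TRIzol and reverse-transcribed. Target mRNA quantified by SYBR Green real-time PCR against β-actin, 2^−ΔΔCt method. Three independent experiments, mean ± SD.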

ABCG2 mRNA [3] = assay: RT-PCR analysis of ABCG2 mRNA in chicken primary hepatocytes; format: cell-based; conditions: hepatocytes transfected with siCXR, 500 µM metyrapone 24 h
Outline: as §1

BCRP protein [4] = assay: Western blot analysis of BCRP protein expression in chicken primary hepatocytes; format: cell-based
Outline: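 Primary hepatocytes exposed 24 h to a range of CXR agonist concentrations, or siRNA-knocked-down first (CXR-targeting vs scrambled) and then agonist-treated 24 h. Lysed in RIPA, protein by BCA, separated on 5–12% SDS-PAGE, transferred to PVDF. Blocked with 5% milk 1 h. Probed overnight at 4°C with anti-BCRP 1:500 and anti-β-tubulin 1:5,000, then secondary 1:4,000 1 h at 37°C. ECL detection; densitometry normalized to β-tubulin.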

CYP2H1 mRNA [5] = assay: RT-PCR analysis of CYP2H1 mRNA in tissues of chickens treated with metyrapone; format: in vivo; conditions: metyrapone single oral 150 mg per chicken, 24 h
Outline: (§2)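 Twelve third-week-old chickens of similar weight in two groups of 6: untreated, or a single oral CXR agonist dose of 150 mg per chicken. Killed by CO2 asphyxiation 24 h later. Tissues snap-frozen and stored −70°C. RNA extracted with TRIzol and reverse-transcribed. mRNA quantified by SYBR Green real-time PCR with β-actin reference, 2^−ΔΔCt. Mean ± SD.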

ABCG2 mRNA [6] = assay: RT-PCR analysis of ABCG2 mRNA in tissues of chickens treated with metyrapone; format: in vivo; conditions: metyrapone single oral 150 mg per chicken, 24 h
Outline: as §2

BCRP protein [7] = format: in vivo; conditions: metyrapone single oral 150 mg per chicken, 24 h
Outline: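 Third-week-old chickens (6 per group), untreated or given a single oral CXR agonist dose of 150 mg per chicken, killed by CO2 24 h later. Tissues snap-frozen. Protein extracted with RIPA and quantified by BCA. Separated by 5–12% SDS-PAGE, blotted to PVDF. Probed with anti-BCRP 1:500 and anti-β-tubulin 1:5,000 overnight at 4°C. ECL detection; densitometry normalized to β-tubulin.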

[8] = Pharmacokinetic study of orally administered florfenicol in chicken; format: in vivo; conditions: female, HY-Line Brown, plasma, po, 20 mg/kg
[9] = Arbor Acres broilers, ref Liu et al., 2018; cited from earlier work

## CC[C@H]1OC(=O)C[C@@H](O)[C@H](C)[C@@H](O[C@@H]2O[C@H](C)[C@@H](O)[C@H](N(C)C)[C@H]2O)[C@@H](CCN2C[C@H](C)C[C@H](C)C2)C[C@@H](C)C(=O)/C=C/C(C)=C/[C@@H]1CO[C@@H]1O[C@H](C)[C@@H](O)[C@@H](OC)[C@H]1OC [tilmicosin]
Chicken BCRP
  Transport by chicken BCRP: actively transported

## CS(=O)(=O)c1ccc([C@@H](O)[C@H](N)CF)cc1 [florfenicol amine]
[1]
  Eliminated by renal excretion as metabolite florfenicol amine: 25%

## COc1ccc2c3c([nH]c2c1)[C@H](CC(C)C)N1C(=O)[C@H](CCC(=O)OC(C)(C)C)NC(=O)[C@@H]1C3 [Ko143]
BCRP; cotreatment of Ko143 with 500 µM metyrapone
  Effect on metyrapone-induced mitoxantrone efflux activity: reversed

## CC(C)(C(=O)c1cccnc1)c1cccnc1 [metyrapone, Metyrapone]
CYP2H1 mRNA [2]; hepatocytes transfected with CXR expression vector
  Induction of CYP2H1 mRNA upon metyrapone treatment, CXR expression vector: 5.1 fold
CYP2H1 mRNA [2]; hepatocytes transfected with siCXR
  Induction of CYP2H1 mRNA by metyrapone after knockdown of CXR: 0.5 fold
ABCG2 mRNA [3]
  Induction of ABCG2 at the mRNA level by metyrapone after knockdown of CXR: 0.7 fold
BCRP protein [4]; hepatocytes transfected with siCXR, 500 µM metyrapone 24 h
  Induction of ABCG2 at the protein level by metyrapone after knockdown of CXR: 0.7 fold
BCRP protein [4]; increasing concentrations of metyrapone, 24 h, chicken primary hepatocytes
  BCRP protein expression, fold vs negative control cells: up to 2.8 fold
BCRP; 500 µM metyrapone pretreatment 24 h, 5 µM mitoxantrone 1 h, P < 0.01
  Intracellular mitoxantrone fluorescence lower than in untreated cells: 33%
CYP2H1 mRNA [5]; duodenum
  CYP2H1 mRNA expression increase: 5.6 fold
CYP2H1 mRNA [5]; ileum
  Effect on expression of CYP2H1: did not influence
CYP2H1 mRNA [5]; jejunum
  CYP2H1 mRNA expression increase: 1.7 fold
CYP2H1 mRNA [5]; kidney
  CYP2H1 mRNA expression increase: 8 fold
CYP2H1 mRNA [5]; liver
  CYP2H1 mRNA expression increase: 3.6 fold
ABCG2 mRNA [6]; duodenum
  ABCG2 mRNA expression increase: 1.8 fold
ABCG2 mRNA [6]; ileum
  Effect on expression of ABCG2: did not influence
ABCG2 mRNA [6]; jejunum
  ABCG2 mRNA expression increase: 1.6 fold
ABCG2 mRNA [6]; kidney
  ABCG2 mRNA expression increase: 2.2 fold
ABCG2 mRNA [6]; liver
  ABCG2 mRNA expression increase: 2.1 fold
BCRP protein [7]; duodenum
  BCRP protein expression increase: 1.4 fold
BCRP protein [7]; jejunum
  BCRP protein expression increase: 1.3 fold
BCRP protein [7]; kidney
  BCRP protein expression increase: 1.6 fold
BCRP protein [7]; liver
  BCRP protein expression increase: 1.6 fold

## CS(=O)(=O)c1ccc([C@@H](O)[C@@H](CF)NC(=O)C(Cl)Cl)cc1 [Florfenicol, florfenicol]
[8]
  Vd/F: 0.24 ± 0.05 L/kg
  half-life: 2.13 ± 0.45 h
Chicken BCRP
  Transport by chicken BCRP: actively transported
[9]
  Absorption upon coadministration of gefitinib (a BCRP inhibitor): more extensively absorbed

## CC1(C)S[C@@H]2[C@H](NC(=O)[C@H](N)c3ccccc3)C(=O)N2[C@H]1C(=O)O [ampicillin]
Chicken BCRP
  Transport by chicken BCRP: actively transported

## CCN1CCN(c2cc3c(cc2F)c(=O)c(C(=O)O)cn3C2CC2)CC1 [enrofloxacin]
Chicken BCRP
  Transport by chicken BCRP: actively transported
